Experimental data as given in ChEMBL document CHEMBL3232870, “Discovery of 3-(4-methanesulfonylphenoxy)-N-[1-(2-methoxy-ethoxymethyl)-1H-pyrazol-3-yl]-5-(3-methylpyridin-2-yl)-benzamide as a novel glucokinase activator (GKA) for the treatment of type 2 diabetes mellitus” (Bioorg Med Chem, 2014).

Columns and labels:
[1] = test system: Mus musculus; assay: Toxicity in fasting C57BL/J6 mouse assessed as glucose lowering effect at 30 mg/kg, po after 30 to 360 mins; format: organism-based; set-up: dose 30 mg/kg, route oral; conditions: in vivo
How it was run: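 Eight-week-old male C57BL/6 mice were fasted 6 h with free access to water, then dosed orally with compound or 0.5% methylcellulose vehicle, with no glucose challenge. Blood glucose was followed up to 360 min, n = 6 per group.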

[2] = test system: Mus musculus; assay: Antidiabetic activity in glucose-treated C57BL/J6 db/db mouse assessed as reduction of glucose AUC at 50 mg/kg, po preincubated for 30 mins followed by glucose challenge measured after 30 to 180 mins by oral glucose tolerance test relative to control; format: functional; set-up: scale not given: the % may be the effect or the level left; conditions: in the assay text read “C57BL/J6 mouse” for “C57BL/J6 db/db mouse”
How it was run: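 Oral glucose tolerance test. Mice: eight-week-old male C57BL/6 or ten-week-old male C57BLKS/J db/db, fasted overnight with water. Compound or 0.5% methylcellulose vehicle given orally, then an oral 2 g/kg glucose challenge 30 min later. Tail-tip blood glucose was read just before and at 30, 60, 90, 120 and 180 min. AUC was calculated from the time–glucose curve; n = 6.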

[3] = target: T1, Hexokinase-4 (Homo sapiens, UniProt P35557); assay: Activation of recombinant human pancreatic glucokinase using 10 mM glucose by spectrophotometry
T1 sequence (P35557 whole entry): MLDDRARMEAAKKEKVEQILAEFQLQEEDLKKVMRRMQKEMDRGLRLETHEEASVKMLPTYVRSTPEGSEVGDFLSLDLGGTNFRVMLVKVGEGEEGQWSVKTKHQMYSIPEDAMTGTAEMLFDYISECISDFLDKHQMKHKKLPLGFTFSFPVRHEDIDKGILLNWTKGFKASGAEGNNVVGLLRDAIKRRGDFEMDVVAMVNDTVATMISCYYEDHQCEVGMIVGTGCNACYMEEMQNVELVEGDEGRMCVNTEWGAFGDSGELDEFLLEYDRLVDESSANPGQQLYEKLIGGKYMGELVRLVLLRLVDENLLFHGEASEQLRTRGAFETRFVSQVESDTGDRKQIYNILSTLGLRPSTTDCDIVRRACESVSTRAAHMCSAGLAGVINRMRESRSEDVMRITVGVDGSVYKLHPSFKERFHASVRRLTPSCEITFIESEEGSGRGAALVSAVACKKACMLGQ
How it was run: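 Purified recombinant human pancreatic glucokinase, compounds in DMSO. Buffer: 25 mM HEPES pH 7.4, 10 mM glucose, 25 mM KCl, 1 mM MgCl2, 1 mM DTT, 1 mM ATP, 1 mM NADP, 2.5 U/mL G6PDH. Activity was expressed against DMSO-only control (100%). EC50 came from 12 concentrations fitted to a variable-slope sigmoidal curve. Values are means of three duplicate runs.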

[4] = test system: Hepatocyte; assay: Induction of 2-Deoxy-D-[3H]-glucose uptake in rat Hepatocytes using 5.5 mM glucose after 4 hrs by liquid scintillation counting; format: functional
How it was run: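 Rat primary hepatocytes, isolated by collagenase liver perfusion, viability over 85%. Cells attached 36 h on collagen I in MEM with 10% FBS, then serum-starved 12 h. Incubated 4 h in serum-free MEM with 5.5 mM glucose and 2-deoxy-D-[3H]-glucose, with or without compound. Washed in ice-cold PBS, lysed in 0.1 N NaOH, scintillation counted, expressed as % increase over control.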

[5] = test system: Mus musculus; assay: Antidiabetic activity in glucose-treated C57BL/J6 mouse assessed as reduction of glucose AUC at 300 mg/kg, po preincubated for 30 mins followed by glucose challenge measured after 30 to 180 mins by oral glucose tolerance test relative to control; set-up: scale not given: the % may be the effect or the level left

Question: Which Activity [1] does the source give for N[C@@H](CC(=O)N1CCn2c(nnc2C(F)(F)F)C1)Cc1cc(F)c(F)cc1F [SITAGLIPTIN] here?
Answer: Non-toxic

Question: Which Activity [2] does the source give for Cc1cccnc1-c1cc(Oc2ccc(S(C)(=O)=O)cc2)cc(C(=O)Nc2nccs2)c1 here?
Answer: 29.8%

Question: What about the EC50 [3] of the same compound?
Answer: 0.095 µM

Question: What about the “fold change (FC)” value [4] of the same compound?
Answer: 1.98

Question: For CCCNCc1csc(NC(=O)c2cc(Oc3ccc(S(C)(=O)=O)cc3)cc(-c3ncccc3C)c2)n1, which EC50 [3] is on record?
Answer: > 50 µM

Question: COCC(C)NCc1csc(NC(=O)c2cc(Oc3ccc(S(C)(=O)=O)cc3)cc(-c3ncccc3C)c2)n1 (centres undefined) was tested. Which EC50 [3] did it give?
Answer: 0.008 µM

Question: And the “fold change (FC)” value [4]?
Answer: 1.72

Question: CN(C)C(=N)NC(=N)N [METFORMIN] was tested. Which Activity [5] did it give?
Answer: 29.9%

Question: Which Activity [2] does the source give for COCCN(CCOC)Cc1csc(NC(=O)c2cc(Oc3ccc(S(C)(=O)=O)cc3)cc(-c3ncccc3C)c2)n1 here?
Answer: 20.2%

Question: And the EC50 [3]?
Answer: 2.43 µM

Question: And the “fold change (FC)” value [4]?
Answer: 2.02

Question: Which results are given for Cc1cccnc1-c1cc(Oc2ccc(S(C)(=O)=O)cc2)cc(C(=O)Nc2ccn(C)n2)c1?
Answer: Activity [2]: 24.1%; EC50 [3]: 0.807 µM; fold change (FC) [4]: 1.74

Question: With CCN(CC)Cc1csc(NC(=O)c2cc(Oc3ccc(S(C)(=O)=O)cc3)cc(-c3ncccc3C)c2)n1 as the compound, how does the EC50 [3] read?
Answer: > 50 µM

Question: What does the source list for Cc1cccnc1-c1cc(Oc2ccc(S(C)(=O)=O)cc2)cc(C(=O)Nc2nc(CN3CCN(C)CC3)cs2)c1?
Answer: Activity [2]: 4.4%; EC50 [3]: 0.688 µM; fold change (FC) [4]: 1.19

Question: For CCOCn1ccc(NC(=O)c2cc(Oc3ccc(S(C)(=O)=O)cc3)cc(-c3ncccc3C)c2)n1, which EC50 [3] is on record?
Answer: > 50 µM

Question: Which results are given for Cc1cccnc1-c1cc(Oc2ccc(S(C)(=O)=O)cc2)cc(C(=O)Nc2nc(CN3CCOCC3)cs2)c1?
Answer: EC50 [3]: 0.212 µM; fold change (FC) [4]: 2.1

Question: For Cc1cccnc1-c1cc(Oc2ccc(S(C)(=O)=O)cc2)cc(C(=O)Nc2ccn(CCN3CCOCC3)n2)c1, which Activity [2] is on record?
Answer: 17.8%

Question: And the EC50 [3]?
Answer: 0.441 µM

Question: What about the “fold change (FC)” value [4] of the same compound?
Answer: 1.86

Question: With Cc1cccnc1-c1cc(Oc2ccc(S(C)(=O)=O)cc2)cc(C(=O)Nc2nc(CNC(C)C)cs2)c1 as the compound, how does the Activity [2] read?
Answer: 2.2%

Question: And the EC50 [3]?
Answer: 0.463 µM

Question: What about the “fold change (FC)” value [4] of the same compound?
Answer: 1.47

Question: Which EC50 [3] does the source give for COCCN(C)Cc1csc(NC(=O)c2cc(Oc3ccc(S(C)(=O)=O)cc3)cc(-c3ncccc3C)c2)n1 here?
Answer: 7.46 µM

Question: What about the “fold change (FC)” value [4] of the same compound?
Answer: 1.46

Question: With COC(CNCc1csc(NC(=O)c2cc(Oc3ccc(S(C)(=O)=O)cc3)cc(-c3ncccc3C)c2)n1)OC as the compound, how does the EC50 [3] read?
Answer: 0.033 µM

Question: What about the “fold change (FC)” value [4] of the same compound?
Answer: 1.92

Question: How did the EC50 [3] turn out when C#CCNCc1csc(NC(=O)c2cc(Oc3ccc(S(C)(=O)=O)cc3)cc(-c3ncccc3C)c2)n1 was run?
Answer: 0.106 µM

Question: And the “fold change (FC)” value [4]?
Answer: 2.35

Question: With Cc1cccnc1-c1cc(Oc2ccc(S(C)(=O)=O)cc2)cc(C(=O)Nc2ncc(F)s2)c1 as the compound, how does the Activity [2] read?
Answer: 22.6%

Question: And the EC50 [3]?
Answer: 0.238 µM

Question: And the “fold change (FC)” value [4]?
Answer: 1.75

Question: With Cc1cccnc1-c1cc(Oc2ccc(S(C)(=O)=O)cc2)cc(C(=O)Nc2nc(CN3CCNCC3)cs2)c1 as the compound, how does the EC50 [3] read?
Answer: > 50 µM

Question: Cc1cccnc1-c1cc(Oc2ccc(S(C)(=O)=O)cc2)cc(C(=O)Nc2nc(CC(=O)NC3CC3)cs2)c1 was tested. Which Activity [2] did it give?
Answer: -3.1%

Question: What about the EC50 [3] of the same compound?
Answer: 0.103 µM

Question: What about the “fold change (FC)” value [4] of the same compound?
Answer: 1.8

Question: How did the EC50 [3] turn out when CCN(CC)CCn1ccc(NC(=O)c2cc(Oc3ccc(S(C)(=O)=O)cc3)cc(-c3ncccc3C)c2)n1 was run?
Answer: > 50 µM

Question: For CCNC(=O)Cc1csc(NC(=O)c2cc(Oc3ccc(S(C)(=O)=O)cc3)cc(-c3ncccc3C)c2)n1, which Activity [2] is on record?
Answer: -0.3%

Question: And the EC50 [3]?
Answer: 0.005 µM

Question: What about the “fold change (FC)” value [4] of the same compound?
Answer: 2.54
